Test results: PMC11178347 (Proteoglycan research, 2023)
“Also recorded” adds a separate entry of the source. Blank lines part the entries; values can stand above or below the substance they belong to. Ends that are not written are not given here.

Tests used:
[1] = Circular dichroism secondary structure of GQLY variants; type: physicochemical; settings: 1 mg/mL, pH 8.5 sodium borate buffer; for Antiparallel / Helix / Others / Parallel / Turn: CD far-UV 190-250 nm, BESTSEL; for Structure difference between variants by CD: SRR-hyd vs GSG-hyd
Method in brief: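 Peptides at 1 mg/mL in pH 8.5 sodium borate buffer, quartz cell. Far-UV spectra 190–250 nm, baseline-corrected. Secondary-structure fractions fitted by least squares at each wavelength point, separating antiparallel β-sheet by twist angle and regular from distorted α-helix.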

[2] = Peptide association with chondroitin sulfate; type: physicochemical; settings: for Decrease in peptides associated per disaccharide / Percent Decrease in total peptide associated/GAG: with CS, before vs after 1 M NaCl and 8 M urea wash
Method in brief: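 Chondroitin sulfate (10 mg/mL) reacted overnight at pH 4.5 with peptide (theoretical 16% disaccharide substitution) in 0.1 M MES/8 M urea/0.2 wt% NaCl, with EDC 0.5:1 per disaccharide or without EDC. Stopped at pH 8.5, tangential-flow filtered (10 kDa). Agitated 30 min in 1 M NaCl/8 M urea, spin-filtered (10 kDa) and water-exchanged three times. Peptide measured by A280 against standard curves, before and after wash.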

[3] = SRR-hyd conjugation to GAG backbones; type: physicochemical; settings: following salt washing
Method in brief: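 Heparin, hyaluronic acid, chondroitin sulfate or dermatan sulfate (10 mg/mL) coupled to peptide with EDC (0.5:1 per disaccharide) in 0.1 M MES/8 M urea/0.2 wt% NaCl, pH 4.5, overnight. Quenched at pH 8.5, purified by tangential flow over a 10 kDa membrane, lyophilised. Peptide content from 280 nm absorbance using peptide standard curves, expressed per disaccharide (GAG mass divided by disaccharide mass).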

[4] = test system: platelet adhesion to immobilized fibrillar collagen; assay: Inhibition of platelet adhesion to immobilized fibrillar collagen under flow; type: cell-based; settings: even at high concentrations; human whole blood, 1000 s−1
Method in brief: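 Flow channels coated with fibrillar type I collagen (100 μg/mL, 1 h, room temperature) and PBS-washed. Channels pre-incubated 1 h with test compound, or with its heparin or peptide component alone, at increasing concentrations, then flushed. Citrated human whole blood, pooled and used within 3 h, stained with Calcein-AM 30 min at 37 °C. Conjugate added to blood, perfused at 1000 s−1. Adherent platelets imaged by fluorescence and normalised to untreated control.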

[5] = test system: platelet binding; settings: ref Biran & Pond, 2017; Linhardt et al., 2008; cited from earlier work
[6] = test system: collagen; settings: ref unpublished studies; cited from earlier work

- Antiparallel [1]: 21.8
- Helix [1]: 5.5
- Others [1]: 59.2
- Parallel [1]: 0
- Turn [1]: 13.5
- Structure difference between variants by CD [1]: minimal difference in their structure
- Decrease in peptides associated per disaccharide [2]: 5.2%
- Percent Decrease in total peptide associated/GAG [2]: 32%
Substance: GQLYKSILYGSGSGSRR-hydrazide
- Peptide association with CS, with EDC ([2]; after EDC reaction, initial 10 kDa purification): significantly more peptide association when using the SRR-hyd variant compared to the GSG-hyd variant; also recorded: more SRR-hyd associated with CS compared to the SRR-amide variant

- GQLY (SRR-hyd) conjugation supported by the GAG backbone [3]: least
Substance: hyaluronic acid [HA]

- Peptide association with CS, without EDC ([2]; absence of EDC, initial 10 kDa purification): equivalent
- Decrease in peptides associated per disaccharide [2]: 5.7%
Substance: GQLYKSILYGSGSGSRR-NH2

- Antiparallel [1]: 25.6
- Helix [1]: 6.2
- Others [1]: 53.9
- Parallel [1]: 0
- Turn [1]: 14.3
- Structure difference between variants by CD [1]: minimal difference in their structure
- Decrease in peptides associated per disaccharide [2]: 1.1%
- Percent Decrease in total peptide associated/GAG [2]: 15%
Substance: GQLYKSILYGSGSG-hydrazide

The remaining lines, values behind:

Substance: dermatan sulfate [DS]
- GQLY (SRR-hyd) conjugation supported by the GAG backbone [3]: same intermediate level of GQLY conjugation

Substance: chondroitin sulfate [CS]
- GQLY (SRR-hyd) conjugation supported by the GAG backbone [3]: same intermediate level of GQLY conjugation

Substance: heparin
- Platelet inhibition, in words [4]: no significant platelet inhibition
- GQLY (SRR-hyd) conjugation supported by the GAG backbone [3]: greatest GQLY conjugation
- Platelet binding suppression [5]: known to suppress platelet binding

Substance: GQLYKSILY
- Collagen binding [6]: also binding to collagen
